This is an account of results in ChEMBL document CHEMBL1135185, “Synthesis and PTP1B inhibition of 1,2-naphthoquinone derivatives as potent anti-diabetic agents” (Bioorg Med Chem Lett, 2002).

The term IC50 denotes the midpoint of a concentration-inhibition curve.

One assay deals with T1, Tyrosine-protein phosphatase non-receptor type 1 (Homo sapiens, UniProt P18031).
T1 sequence (P18031 whole entry): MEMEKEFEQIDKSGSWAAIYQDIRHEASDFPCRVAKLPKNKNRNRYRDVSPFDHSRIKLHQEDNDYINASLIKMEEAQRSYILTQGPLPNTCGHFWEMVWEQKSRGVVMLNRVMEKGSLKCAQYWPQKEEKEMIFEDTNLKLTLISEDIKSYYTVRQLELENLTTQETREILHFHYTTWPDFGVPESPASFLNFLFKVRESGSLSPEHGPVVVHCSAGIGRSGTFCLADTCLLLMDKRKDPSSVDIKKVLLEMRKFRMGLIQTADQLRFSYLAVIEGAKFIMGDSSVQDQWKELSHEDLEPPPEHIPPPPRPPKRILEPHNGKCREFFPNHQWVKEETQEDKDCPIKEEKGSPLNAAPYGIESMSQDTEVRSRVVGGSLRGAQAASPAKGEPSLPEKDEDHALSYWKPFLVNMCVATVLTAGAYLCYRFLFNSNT
Description: In vitro inhibitory activity against recombinant human protein-tyrosine phosphatase 1B (PTP1B) using fluorescein diphosphate (FDP) as a substrate.
Conditions: not given; call rule not given here
Put shortly: (§1)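 Recombinant human PTP1B enzyme, fluorescein diphosphate (FDP) as substrate. Enzyme activity was followed by fluorescence measurement. IC50 values were obtained by direct regression curve analysis.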
Regarding `O=C1C=C(N2CCCC2)c2ccccc2C1=O`, the IC50 result is on record as “Not Active”.

The assay is the same for the next values; noted with them: read-out: IC50.
Regarding `O=C1C=C(c2cc(F)ccc2F)c2ccccc2C1=O`, the concentration for half-maximal inhibition (IC50) amounted to 0.5 µM. Take `O=C1C=C(c2c[nH]c3cc(C(=O)O)ccc23)c2ccccc2C1=O`: the IC50 worked out at 4.56 µM. Same read-out and setting: to `CN(C1=CC(=O)C(=O)c2ccccc21)c1ccccc1` belongs 34.9 µM.

For `O=C1C=C(c2c[nH]c3ccc(C(=O)O)cc23)c2ccccc2C1=O`, the IC50 amounted to 3 µM. Same read-out and setting: next, `COC(=O)C(Cc1ccccc1)Oc1ccc2c(c1)C(=O)C(=O)C=C2c1ccccc1` (stereo not drawn): 2.54 µM; `O=C1C=C(c2ccccc2O)c2ccccc2C1=O`: 1.6 µM. Consider `O=C1C=C(S(=O)(=O)O)c2ccccc2C1=O`, for which the IC50 stood at 5.29 µM. Same read-out and setting: next, `O=C1C=C(Cc2ccccc2)c2ccccc2C1=O`: 1.42 µM; `COC1=CC(=O)C(=O)c2ccccc21`: 29.1 µM. For the compound `COc1ccc(C2=CC(=O)C(=O)c3ccccc32)cc1`, the concentration for half-maximal inhibition (IC50) turned out to be 5.24 µM. The same measure, in the same setting: next, `O=C1C=C(c2cc(Cl)ccc2Cl)c2ccccc2C1=O`: 5.05 µM; `CCOC(=O)COc1ccc(C2=CC(=O)C(=O)c3ccccc32)cc1`: 1.07 µM. Same read-out and setting: to `O=C1C=C(c2ccc(O)cc2)c2ccccc2C1=O` belongs 0.44 µM; to `CCOC(=O)COc1ccccc1C1=CC(=O)C(=O)c2ccccc21`, 2.15 µM; to `O=C(Nc1cccc2c1C(=O)C(=O)C=C2c1ccccc1)OCc1ccccc1`, 1.34 µM. Turning to `NC1=CC(=O)C(=O)c2ccccc21` [4-AMINO-[1,2]NAPHTHOQUINONE], the concentration for half-maximal inhibition (IC50) stood at 24.6 µM. On the same count and under the same terms, to `COc1ccc2c(c1)C(=O)C(=O)C=C2c1ccccc1` belongs 2.04 µM; to `CCCCCOC1=C(c2ccccc2)c2ccccc2C(=O)C1=O`, 2.69 µM.

Turning to `CC(C)C1=CC(=O)C(=O)c2ccccc21`, the IC50 came to 10.1 µM. On the same count and under the same terms, to `CC(C)(C)c1cc(C2=CC(=O)C(=O)c3ccccc32)cc(C(C)(C)C)c1O` belongs 5.73 µM. Regarding `O=C1C=C(c2ccc(-c3ccccc3)cc2)c2ccccc2C1=O`, the 50% inhibitory concentration (IC50) amounted to 5.4 µM.

Turning to `O=C(Nc1ccc2c(c1)C(=O)C(=O)C=C2c1ccccc1)OCc1ccccc1`, the half-maximal inhibitory concentration (IC50) came out at 2.25 µM. As for `O=C1C=C(C2CCCC2)c2ccccc2C1=O`, the IC50 was found to be 4.2 µM. For the compound `CCCCCOc1ccc2c(c1)C(=O)C(=O)C=C2c1ccccc1`, the concentration for half-maximal inhibition (IC50) came out at 0.92 µM.

Regarding `O=C1C=C(c2cccc3ccccc23)c2ccccc2C1=O`, the half-maximal inhibitory concentration (IC50) came to 2.15 µM. Same read-out and setting: to `CCOC(=O)Nc1cccc2c1C(=O)C(=O)C=C2c1ccccc1` belongs 0.65 µM; to `O=C1C=C(c2ccccc2[N+](=O)[O-])c2ccccc2C1=O`, 1.17 µM; to `O=C1C=C(n2ccc3ccccc32)c2ccc(OC(Cc3ccccc3)C(=O)O)cc2C1=O` (stereo not drawn), 2.07 µM.

As for `O=C1C=C(OCCCO)c2ccccc2C1=O`, the IC50 was determined as 36.5 µM. Same read-out and setting: to `CCCCCCC1=CC(=O)C(=O)c2ccccc21` belongs 3.3 µM.

The target in another assay is T1, Tyrosine-protein phosphatase non-receptor type 1. Description: In vitro inhibitory activity against recombinant human protein-tyrosine phosphatase 1B (PTP1B) using fluorescein diphosphate (FDP) as a substrate; Not active.
Conditions: not given
Put shortly:
as §1
For `CCCCCOc1ccc2c(c1)C(c1ccccc1)=CC(=O)C2=O`, the IC50 entry is listed as “Not Active”.

For `CCCCC1=CC(=O)C(=O)c2ccccc21`, the IC50 result is on record as “Not Active”. The same measure, in the same setting: to `O=C1C=C(c2c(-c3ccccc3)[nH]c3ccccc23)c2ccccc2C1=O` belongs “Not Active”; to `Cc1c(C2=CC(=O)C(=O)c3ccccc32)c2ccccc2n1C`, “Not Active”. On to `CCCCCCCCCCC1=CC(=O)C(=O)c2ccccc21`, for which the half-maximal inhibitory concentration (IC50) result is reported as “Not Active”.

For a further assay the target is unchanged. Description: Inhibition of human Protein-tyrosine phosphatase 1B (PTP1B) using fluorescein diphosphate (FDP).
Conditions: not given
The gist of the method:
as §1
Regarding `CCOC(=O)CCC1=C(n2ccc3ccccc32)c2ccccc2C(=O)C1=O`, it took 0.27 µM to reach half-maximal inhibition (IC50).

For `COC(=O)CCC1=C(c2ccccc2)c2cc(CCC(=O)OC)ccc2C(=O)C1=O`, the IC50 came out at 0.68 µM. The same measure, in the same setting: to `CCOC(=O)CCC1=C(c2ccccc2)c2ccccc2C(=O)C1=O` belongs 0.43 µM; to `CC(C)(C)OC(=O)COc1ccc(CC2=C(c3ccccc3)c3ccccc3C(=O)C2=O)cc1`, 1.48 µM; to `O=C(O)COc1ccc(CC2=C(n3ccc4ccccc43)c3ccccc3C(=O)C2=O)cc1`, 1.01 µM.

On to `CCOC(=O)c1ccc(CCC2=C(c3ccccc3)c3ccccc3C(=O)C2=O)cc1`, for which the concentration for half-maximal inhibition (IC50) turned out to be 1.01 µM. `O=C(O)COc1ccc(CC2=C(c3ccccc3)c3ccccc3C(=O)C2=O)cc1` yielded an IC50 of 1.54 µM.

`O=C1C=Cc2ccccc2C1=O` [1,2-NAPHTHOQUINONE] displayed a 50% inhibitory concentration (IC50) of 24.6 µM. As to `COC(=O)CCC1=C(n2ccc3ccccc32)c2ccc(CCC(=O)OC)cc2C(=O)C1=O`, the IC50 came to 0.94 µM. The same measure, in the same setting: to `COC(=O)CCc1ccc2c(c1)C(n1ccc3ccccc31)=CC(=O)C2=O` belongs 0.92 µM. Same read-out and setting: to `COC(=O)CCc1ccc2c(c1)C(c1ccccc1)=CC(=O)C2=O` belongs 0.33 µM. Still for that read-out and setting: next, `CCN(CC)C(=O)CCC1=C(c2ccccc2)c2ccccc2C(=O)C1=O`: 0.61 µM.
